# Screening results: PubChem BioAssay, several laboratories
# A selection: hits, their analogues and other compounds. The true share with any hit is near 9.6%.
# bCat KO growth: primary screen for growth suppressors in beta-catenin knockout HCT116 cells (colon tumor, human); AID 818, 2007; viability, % at 10 µM; HCT116 beta-catenin knockout viability, CellTiter-Glo, 60 h; active compounds read low; hit rate 1.5% among 140,000;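 active = viability at or under a set limit, the compound median less 4 SD, cut at about 6% in these data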;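 note: 0% = Hyamine 1622 control at 20 µM and 100% = untreated cell control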
# Lmaj promast: Leishmania major promastigote growth inhibition, primary screen; inhibition, % at 10 µM; hit rate 9% among 200,000; Leishmania major promastigotes, resazurin fluorescence viability; in the data active = inhibition above about 50%;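 note: promastigotes grown with compound for 44 hours at 28 °C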
# HCT116 PTEN-null: growth suppression of PTEN-null HCT116, primary screen, cell-based, CellTiter-Glo | HCT116 PTEN-null viability, 60 h; active compounds read low | viability, % at 10 µM | hit rate 1.2% among 140,000 | AID 827, 2007;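 active = viability at or below a set limit, 4 SD under the median of all tested compounds, cut at about 3.7% in these data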;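 note: PTEN knockout HCT116 line with beta catenin targeted HCT116 as companion control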
# PMI activator: activators of human PMI, primary screen, biochemical, fluorescence intensity, near-Km mannose 6-phosphate. purified human PMI, coupled resazurin fluorescence, 20 min; active compounds read high; 1 = vehicle control, 0 substrate-free wells. activation factor at 20 µM. AID 1214, 2008. hit rate 0.005% among 190,000;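 active = activation factor of 2 or more at 20 µM, relative to plate controls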
# Target sequence (P34949 whole entry, looked up): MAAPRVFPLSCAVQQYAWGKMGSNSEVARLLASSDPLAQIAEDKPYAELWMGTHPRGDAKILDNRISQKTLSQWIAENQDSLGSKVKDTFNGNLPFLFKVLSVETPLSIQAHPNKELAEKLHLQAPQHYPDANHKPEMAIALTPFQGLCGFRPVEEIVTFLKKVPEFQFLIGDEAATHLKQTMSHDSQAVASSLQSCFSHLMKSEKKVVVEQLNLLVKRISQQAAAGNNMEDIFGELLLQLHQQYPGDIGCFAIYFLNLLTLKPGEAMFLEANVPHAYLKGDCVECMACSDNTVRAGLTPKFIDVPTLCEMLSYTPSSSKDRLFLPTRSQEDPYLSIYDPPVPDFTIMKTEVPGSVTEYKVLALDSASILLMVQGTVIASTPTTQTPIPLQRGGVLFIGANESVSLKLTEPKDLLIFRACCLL
# PMI act satM6P: human PMI activators, high substrate, primary screen, biochemical, fluorescence intensity, near-saturating mannose 6-phosphate | Mannose-6-phosphate isomerase (Homo sapiens), P34949 | coupled PMI enzyme assay, resazurin fluorescence, 20 min; active compounds read high; 1 = untreated enzyme, 0 = substrate-free blank | activation factor at 20 µM | hit rate 0.34% among 190,000;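 active = activation factor of 2 or more at 20 µM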
#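 Material: human phosphomannose isomerase with PGI, G6PDH, diaphorase coupling enzymes / Reagent: Man-6-P substrate 1.0 mM / Dosing: single compound dose of 20 µM, 1% DMSO final / Incubation: enzyme reaction with compound 20 min at room temperature / Signal: resorufin fluorescence (Ex 544/Em 590 nm) from resazurin via diaphorase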
# Lmaj promast 1uM: Leishmania major promastigote growth inhibition, confirmation, 1 µM repeat of primary hits | shares compounds with Lmaj promast | L. major promastigote growth, resazurin fluorescence, 48 h | inhibition, % at 1 µM | hit rate 13% among 1,100 | AID 1258, 2008;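 active = inhibition above about 50% in both repeat tests, limit read from the data; inconclusive = one repeat under the set limit, the other over it; inactive = both repeats under the set limit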
# * hit, by the source's call; ? = inconclusive; · = not tested or not shown.
SMILES,bCat KO growth,Lmaj promast,HCT116 PTEN-null,PMI activator,PMI act satM6P,Lmaj promast 1uM
CCCCC(=O)Nc1nc(C)c(-c2csc(Nc3cc(Cl)ccc3OC)n2)s1,93,40,87,1.1,1.3,·
O=C(NCCN1CCc2ccccc2C1)C1CCN(S(=O)(=O)N2CCC3(CC2)OCCO3)CC1,85,-6,90,1,0.9,·
C#CCSc1nsc(SCC#C)c1C#N,2.7*,94*,5,0.9,0.9,-14
Nc1nc(CCl)nc(Nc2ccccc2)n1,·,49,·,1.1,1.1,·
COCCNCC1C(Oc2ccc(Cl)cc2)C(=O)N1c1ccccc1C (stereo not given),·,-3,·,1.1,0.5,·
Cc1cc(/C=C2\Sc3ccccc3N2C)cc(C)[n+]1CC1CCCO1 (stereo not given),·,101*,·,1,0.9,101*
O=C(O)c1ccc(-n2c(-c3cc(-c4ccco4)[nH]n3)n[nH]c2=S)cc1,102,-7,96,0.9,0.8,·
COc1ccc(C(=O)CC(Nc2ccc([N+](=O)[O-])cc2)c2ccc(Cl)cc2)cc1 (stereo not given),17,31,10,0.8,0.8,·
COc1ccc(NS(=O)(=O)c2ccc(NC(C)=O)cc2)c(OC)c1,·,-8,·,0.9,1,·
Cc1ccc(C=Nc2ccccc2C(N)=O)o1,96,8,93,1.2,1.1,·
S=C(NCc1ccccc1)Nc1ccc(Cl)cc1,·,14,·,0.9,1,·
Cc1ccccc1N1C(S)=C(C#N)C(=O)NC12CCCCC2,84,51*,86,0.8,0.9,-20
COc1ccccc1NC(=O)CN1CCC(C(=O)c2ccc(F)cc2)CC1,64,71*,75,1,1,-12
CN(CCN1CCc2ccccc2C1)Cc1nc(Cc2ccccc2F)no1,·,85*,·,1,1,72*
COc1ccc([C@@H]2Sc3cc(OC)ccc3N(CCN(C(C)C)C(C)C)C(=O)[C@H]2OC(C)=O)cc1,87,74*,86,1.2,1.1,-5
C=CCn1c(=NC(=O)CN2C(=O)CCC2=O)sc2cc(S(N)(=O)=O)ccc21,89,-6,91,0.8,0.9,·
CCC(=O)Nc1nc(C)c(-c2csc(Nc3ccccn3)n2)s1,·,62*,·,0.9,0.8,6
O=C(CSc1nc2scc(-c3ccccc3)c2c(=O)[nH]1)NC1CCCCC1,·,55*,·,1.1,1,3
O=C1CCC([N+](=O)[O-])C(c2cccc(Br)c2)N1 (stereo not given),92,54*,97,1,1,-10
O=C(O)c1cc(-c2cccc(Cl)c2)nc2nc(N3CCCCC3)sc12,90,63*,97,1.1,1.1,-10
O=[N+]([O-])c1ccc(N/N=C/c2c[nH]c3ccccc23)cc1,70,98*,70,0.9,0.9,-18
CCCOC(=O)CSC1=C(C#N)C(c2ccccc2Cl)CC(=O)N1 (stereo not given),81,100*,94,0.9,0.8,93*
CCCc1nc2c(=O)n(C)c(=O)nc-2n(C)n1,·,101*,·,0.6,0.4,94*
Cc1cc(OCCN2CCCC2)ccc1[N+](=O)[O-],94,3,92,1,1,·
Cc1cc(OC(=O)C(c2ccccc2)c2ccccc2)c([N+](=O)[O-])c(=O)[nH]1,93,58*,90,1,0.9,-17
SMILES,bCat KO growth,Lmaj promast,HCT116 PTEN-null,PMI activator,PMI act satM6P,Lmaj promast 1uM
Cc1cc2nc(C3CCN(Cc4nnnn4Cc4ccccc4)CC3)[nH]c2cc1C,28,91*,25,0.9,0.9,-19
Cc1ccc(NC(=S)NCc2ccc(S(N)(=O)=O)cc2)cc1Cl,·,31,·,0.9,1,·
O=C(Nc1ccc2nc(-c3ccco3)c(-c3ccco3)nc2c1)N1CCCCCC1,87,-7,84,0.8,1,·
CCOc1ccc(-c2cc(NC(=O)Cn3ncc4c3-c3ccccc3OC4)on2)cc1OCC,82,11,91,1,1.1,·
O=C(O)/C=C/C(=O)NC1CCS(=O)(=O)C1 (stereo not given),98,61*,100,1.1,1.1,-13
CCOc1cccc(/C=N/NS(=O)(=O)c2ccc(C)c([N+](=O)[O-])c2)c1O,·,-12,·,1.2,0.9,·
